Laboratory results published in publication PMC3594649 (Molecular pharmaceutics, 2013).
Where two headings read alike, the source gives them in different places.

Columns and labels:
[1] = concomitant administration of sulforaphane, humans; cited from earlier work
[2] = format: in vivo, mouse
Summary of the method: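 An ileal segment of 2–3 cm was perfused open-loop at 0.2 ml/min, with or without GF120918 (4 μM) in the perfusate. Collected mesenteric blood was analysed by C18 HPLC with fluorescence detection (ex 268/em 347 nm). Metabolite is expressed relative to parent drug.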

[3] = system: ileum of TgCYP3A4/hPXR mice; experiment: In situ intestinal perfusion with mesenteric blood sampling, TgCYP3A4/hPXR mice; format: in vivo, mouse; conditions: for increase in intestinal permeability for darunavir: GF120918 4 μM in perfusate

For `C[S+]([O-])CCCCN=C=S` (stereo not shown) [sulforaphane], the “effect on rifampicin-caused decrease of midazolam AUC” value [1] is given as “did not reduce”.
With `CC(C)(O)CN(C[C@@H](O)[C@H](Cc1ccccc1)NC(=O)O[C@H]1CO[C@H]2OCC[C@H]21)S(=O)(=O)c1ccc(N)cc1` [R426857] the “concentration of R426857 relative to darunavir in mesenteric blood” value ([2]; TgCYP3A4/hPXR mice, perfusion without GF120918) was “less than 0.8%”, the “relative amount of R426857 to darunavir in mesenteric blood” value ([2]; perfused with GF120918, rifampicin-treated TgCYP3A4/hPXR mice) was 3.1% and the “relative amount of R426857 to darunavir in mesenteric blood” value ([2]; perfused with GF120918, untreated TgCYP3A4/hPXR mice) was 1.6%.
In the case of `Nn1nnc2ccccc21` [aminobenzotriazole], the “effect on intestinal permeability for darunavir” value ([3]; rifampicin-treated TgCYP3A4/hPXR mice, aminobenzotriazole 100 μM in perfusate) is reported as “did not increase”.
In the case of `COc1cc2c(cc1OC)CN(CCc1ccc(NC(=O)c3cccc4c(=O)c5cccc(OC)c5[nH]c34)cc1)CC2` [GF120918, N-(4-[2-(1,2,3,4-tetrahydro-6,7-dimethoxy-2-isoquinolinyl)ethyl]-phenyl)-9,10-dihydro-5-methoxy-9-oxo-4-acridine carboxamide], the “increase in intestinal permeability for darunavir” value ([3]; TgCYP3A4/hPXR mice not treated with rifampicin, darunavir 100 μM in FaSSIF, p < 0.05) is reported as 56% and the “increase in intestinal permeability for darunavir” value ([3]; rifampicin-treated TgCYP3A4/hPXR mice (10 mg/kg, 3 days), p<0.05) is reported as 400%.
